# Source: ChEMBL document CHEMBL1143936, “Role of benzimidazole (Bid) in the delta-opioid agonist pseudopeptide H-Dmt-Tic-NH-CH(2)-Bid (UFP-502)” (Bioorg Med Chem, 2008)
# Columns and labels:
# [1] = target: T1, Delta-type opioid receptor (Mus musculus, UniProt P32300); assay: Agonist activity at delta opioid receptor assessed as inhibition of electrically-stimulated mouse vas deferens contraction; type: functional, tissue-based
# Outline: (§1)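 Isolated tissues in organ baths of balanced physiological salt buffer, pH 7.5. δ: single mouse vas deferens. μ: 2–3 cm myenteric plexus–longitudinal muscle strips from the small intestine of male Hartley guinea pigs. Read-out was inhibition of electrically evoked contraction; IC50 from dose–response curves, mean ± SE of separate assays. Internal standards were DPDPE (vas deferens) and PL-017 (ileum).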
# Mu-type opioid receptor [2] = target: Mu-type opioid receptor (Cavia porcellus, UniProt P97266); assay: Agonist activity at mu opioid receptor assessed as inhibition of electrically-stimulated Hartley guinea pig contraction; type: functional, Hartely; outline: as §1
# Mu-type opioid receptor [3] = target: Mu-type opioid receptor (Rattus norvegicus, UniProt P33535); assay: Binding affinity to mu opioid receptor in Sprague-Dawley rat brain membrane; type: cell membranes
# Outline: (§2)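 Competition binding at equilibrium (2.5 h, 23 °C) on brain P2 synaptosomal membranes from Sprague-Dawley rats. Membranes were preincubated to strip endogenous opioid peptides and stored at −80 °C in buffered 20% glycerol. Filtration used GFC filters pre-soaked in 0.1% polyethylenimine, washed three times with ice-cold buffered BSA. Five to eight doses were run in duplicate, 3–5 independent membrane preparations each. Ki by Cheng–Prusoff, mean ± SE.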
# [4] = target: Delta-type opioid receptor (Rattus norvegicus, UniProt P33533); assay: Binding affinity to delta opioid receptor in Sprague-Dawley rat brain membrane; type: cell membranes; outline: as §2
# Rattus norvegicus [5] = species: Rattus norvegicus; assay: Selectivity ratio of Sprague-Dawley rat mu opioid receptor to Sprague-Dawley rat delta opioid receptor
# Outline: (§3)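 Ratio of the Ki values for δ and μ sites, both from the same rat brain synaptosome competition binding assay (2.5 h, 23 °C; Cheng–Prusoff Ki).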
# [6] = target: T1, Delta-type opioid receptor; assay: Antagonist activity at delta opioid receptor assessed as DPDPE-stimulated mouse vas deferens contraction; type: functional, tissue-based; details: read-out: pA2 (converted)
# Outline: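 Mouse vas deferens in an organ bath with physiological salt buffer, pH 7.5, electrically stimulated. Antagonism was measured against the δ agonist DPDPE and expressed as pA2 from a Schild plot.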
# Rattus norvegicus [7] = species: Rattus norvegicus; assay: Selectivity ratio of rat delta opioid receptor to rat mu opioid receptor; outline: as §3
# Chain of Delta-type opioid receptor (Rattus norvegicus, UniProt P33533) (P33533 whole entry): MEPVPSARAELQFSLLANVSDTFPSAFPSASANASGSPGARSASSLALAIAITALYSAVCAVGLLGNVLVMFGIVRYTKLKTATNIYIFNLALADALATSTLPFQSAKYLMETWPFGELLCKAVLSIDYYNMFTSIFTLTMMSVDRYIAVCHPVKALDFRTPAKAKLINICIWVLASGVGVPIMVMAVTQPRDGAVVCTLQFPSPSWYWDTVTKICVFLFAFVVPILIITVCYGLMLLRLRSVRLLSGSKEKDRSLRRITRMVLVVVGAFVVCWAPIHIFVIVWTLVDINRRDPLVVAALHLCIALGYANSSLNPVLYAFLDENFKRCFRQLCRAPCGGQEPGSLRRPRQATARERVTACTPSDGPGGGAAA
# T1 sequence (P32300 whole entry): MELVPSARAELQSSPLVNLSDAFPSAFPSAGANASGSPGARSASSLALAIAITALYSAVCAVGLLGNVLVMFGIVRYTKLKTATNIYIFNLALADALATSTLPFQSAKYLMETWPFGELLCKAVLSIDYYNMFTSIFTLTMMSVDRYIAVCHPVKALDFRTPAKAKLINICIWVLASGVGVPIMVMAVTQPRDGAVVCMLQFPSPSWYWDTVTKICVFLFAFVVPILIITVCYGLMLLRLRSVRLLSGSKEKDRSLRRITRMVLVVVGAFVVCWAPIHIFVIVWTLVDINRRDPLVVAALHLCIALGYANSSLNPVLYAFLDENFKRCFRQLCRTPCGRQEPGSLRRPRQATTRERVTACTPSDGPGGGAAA
# Chain of Mu-type opioid receptor (Cavia porcellus, UniProt P97266) (P97266 whole entry): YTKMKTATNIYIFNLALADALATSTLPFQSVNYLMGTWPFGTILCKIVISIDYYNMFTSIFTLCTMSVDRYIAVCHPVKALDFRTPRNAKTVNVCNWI
# Chain of Mu-type opioid receptor (Rattus norvegicus, UniProt P33535) (P33535 whole entry): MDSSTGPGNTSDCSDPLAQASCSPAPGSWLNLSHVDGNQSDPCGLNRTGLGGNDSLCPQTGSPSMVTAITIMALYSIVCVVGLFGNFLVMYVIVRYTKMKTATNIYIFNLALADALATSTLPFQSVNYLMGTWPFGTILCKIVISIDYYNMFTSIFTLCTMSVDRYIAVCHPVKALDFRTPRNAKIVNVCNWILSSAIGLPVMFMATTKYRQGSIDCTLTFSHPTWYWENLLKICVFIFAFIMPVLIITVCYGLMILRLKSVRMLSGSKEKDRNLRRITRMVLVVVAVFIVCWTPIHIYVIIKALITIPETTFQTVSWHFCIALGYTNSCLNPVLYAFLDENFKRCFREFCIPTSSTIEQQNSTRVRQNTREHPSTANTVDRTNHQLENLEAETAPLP
SMILES,IC50 [1] [nM],IC50 (Mu-type opioid receptor [2]) [nM],Ki (Mu-type opioid receptor [3]) [nM],Ki [4] [nM],Ratio Ki (Rattus norvegicus [5]),Kb [6] [nM],Ratio Ki (Rattus norvegicus [7])
Cc1cc(O)cc(C)c1C[C@H](N)C(=O)N1Cc2ccccc2C[C@H]1C(=O)NCc1nc2ccccc2[nH]1,0.94,35.5,–,–,–,–,–
Cc1cc(O)cc(C)c1C[C@H](N)C(=O)N1Cc2ccccc2C[C@H]1C(=O)NCc1nc2ccccc2o1,–,170,1.42,0.283,5,0.38,–
Cc1cc(O)cc(C)c1C[C@H](N)C(=O)N1Cc2ccccc2C[C@H]1C(=O)NCc1cc2ccccc2[nH]1,–,209,0.7,0.066,10.6,0.355,–
Cc1cc(O)cc(C)c1C[C@H](N)C(=O)N1Cc2ccccc2C[C@H]1C(=O)NCC1Cc2ccccc2C1,129,28.4,0.16,0.199,–,–,1.2
Cc1cc(O)cc(C)c1C[C@H](N)C(=O)N1Cc2ccccc2C[C@H]1C(=O)NCc1nc(-c2ccccc2)c[nH]1,–,154,6.74,0.443,15,0.398,–
Cc1cc(O)cc(C)c1C[C@H](N)C(=O)N1Cc2ccccc2C[C@H]1C(=O)NCc1ncc[nH]1,3.63,113,1.18,0.114,10,–,–
Cc1cc(O)cc(C)c1C[C@H](N)C(=O)N1Cc2ccccc2C[C@H]1C(=O)NCc1nc2ccccc2s1,–,129,1.06,0.145,7.3,0.427,–
